Bioassay records from PubChem BioAssay.
Compounds with a hit are over-represented: about 2% of the library has one in this group of screens.
ARNT-TACC3 inh – ARNT/TACC3 interaction disruption. Q9Y6A5. AID 623870. 0.66% of 390,000 active. AlphaScreen His-ARNT PAS-B/GST-TACC3 binding, luminescence; TACC3 fragment carries E629A point mutation. inhibition, % at 9.99 µM;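 active = mean inhibition of replicates at least 50% and at least half of replicates each reaching 50%; inconclusive = half or more replicates reach 50% but mean below 50%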;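 note: 0% = complete ARNT plus TACC3 wells and 100% = ARNT alone without TACC3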
AI-2 QS mod – modulates the Vibrio harveyi AI-2 quorum sensing system | Vibrio harveyi JMH597 AI-2 luminescence/OD600 ratio, 9 h; active compounds read low; strain lacks LuxN and CqsS sensors; 0 = neutral-control median | activity change, % at 7.5 µM | 0.4% of 300,000 active; in the data active = activity change below about -75%, passing the limit was not always enough; inconclusive = no clear call, values can overlap the other calls;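 note: luminescence divided by OD600 gain over 9 h not by final OD600 alone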
HIF act – HIF pathway transcriptional activation | 0.32% of 300,000 active | AID 1910 | U2OS HRE-luciferase reporter, luminescence; normalized: DMSO 0%, desferrioxamine 100% | activation, % at 7.5 µM (by protocol);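 active = mean activation of at least 10% of the iron chelator positive control signal, with at least half of replicates also reaching 10%; inconclusive = mean and replicate majority disagree about reaching 10%; inactive = mean and most replicates under 10%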
T cruzi inh – blocks replication of Trypanosoma cruzi | 1.4% of 300,000 active | AID 1885 | inhibition, % (concentration not given with the values) | T. cruzi beta-gal in NIH3T3, luminescence, 90 h;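 active = mean inhibition across valid replicates above about 55%, limit read from the data; inconclusive = mean below that limit but half or more replicates reach it; inactive = mean below it, under half of replicates reach it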;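 note: signal also drops with host cell toxicity which is not excluded here; 0% = plate median of DMSO wells and 100% = zero luminescence signal; higher percent means less beta-gal luminescence so fewer parasites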
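Test system: β-gal T. cruzi (Tulahuen C4) inside NIH/3T3 cells / Quantity: 5,000 cells/well / Measured by: luminescence from GalScreen with 0.05% NP40, read after 60 min / Medium: DMEM plus 2% FBS / Measure: parasite load inhibition, % / Reagent: Tulahuen C4 trypomastigotes, 5000/well / Schedule: co-culture of at least 90 h after 3 h attachment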
Numbers without * were called inactive; ? = inconclusive; . = no result given.

SMILES	ARNT-TACC3 inh	AI-2 QS mod	HIF act	T cruzi inh
Cc1ccc(S(=O)(=O)Nc2ccc3c(c2)C(=O)N([C@H](C)CO)C[C@@H](C)[C@H](CN(C)S(C)(=O)=O)O3)cc1	-3	.	.	.
COc1ccc(NC(=O)c2cn(-c3ccccc3)nc2-c2ccncc2)cc1	-3	14	0	4
COc1ccccc1-c1nc(-c2ccccc2)nc(N2CCN(C)CC2)c1C#N	0	25	-1	51
CCOc1cc(CNCc2ccccc2)ccc1OCc1ccc(Cl)cc1	-5	25	-22	55*
O=C(CN(Cc1ccccc1Cl)S(=O)(=O)c1ccc(Cl)cc1)N/N=C/c1ccc(C(=O)O)cc1	51*	5	0	-22
Cc1ccc(C)c(NC(=S)N(CCc2nc3cc(C)c(C)cc3[nH]2)Cc2cccnc2)c1	1	12	0	66*
CC(=O)NCc1ccc(C(=O)CCl)cc1	-13	42	0	61*
C[C@H](O)C#Cc1ccc2c(c1)O[C@H](CN(C)C(=O)CC1CC1)[C@H](C)CN([C@@H](C)CO)S2(=O)=O	-3	.	.	.
CCN1[C@H](C(=O)NCC2CC2)[C@@H](CO)[C@@H]2Cn3c(ccc(-c4ccccc4)c3=O)[C@@H]21	0	.	.	.
O=C(NCc1cn(-c2ccccc2)nc1-c1ccccc1)c1cc([N+](=O)[O-])cc([N+](=O)[O-])c1	2	27	0	62*
CC(C)NC(=O)Nc1ccc2c(c1)C(=O)N([C@@H](C)CO)C[C@H](C)[C@H](CN(C)C(=O)Cc1ccccc1)OCCCC[C@@H](C)O2	0	.	.	.
CC(C)N(CC(N)=O)C(=O)c1sc2cc(F)ccc2c1Cl	.	7	0	-5
C[C@@H]1CN([C@@H](C)CO)C(=O)c2cc(NS(=O)(=O)c3ccc(Cl)cc3)ccc2O[C@@H](C)CCCCO[C@H]1CN(C)Cc1ccc(C(F)(F)F)cc1	11	.	.	.
CCOC(=O)c1ccc(NC(=S)NN2CCN(C)CC2)cc1	.	10	0	57*
C[C@@H]1CN([C@H](C)CO)S(=O)(=O)c2ccc(C#CCN(C)C)cc2O[C@H]1CN(C)Cc1ccc2c(c1)OCO2	13	.	.	.
COc1ccc(S(=O)(=O)Nc2cc(SCC(=O)O)c(O)c3ccccc23)cc1	61*	34	4	4
NC(=O)C1CC(=O)N(c2ccc(OCC(=O)N3CCCC3)cc2)C1 (centres undefined)	0	.	.	.
O=C(NC(=S)NNC(=O)c1ccco1)c1ccc(Br)cc1	7	-128*	0	-49
C[C@@H]1CN([C@H](C)CO)C(=O)c2cc(C#CCN(C)C)cnc2O[C@@H]1CN(C)Cc1cccc(F)c1	1	.	.	.
O=C(COC(=O)C1CC2CCCC(C1)C2=O)c1cccc(Br)c1 (centres undefined)	-33	.	.	.
CCCCN(Cc1ccco1)C(=O)c1cc2c(=O)[nH]c3ccc(C)cc3c2s1	-3	21	0	36
Cc1noc(C)c1S(=O)(=O)Nc1ccc2c(c1)CC(=O)N([C@@H](C)CO)C[C@@H](C)[C@H](CN(C)CC1CCCCC1)O2	1	.	.	.
Cc1nnc(NS(=O)(=O)c2ccc(N=Nc3ccc(N)nc3N)cc2)s1	57*	.	.	.
N=c1n(CCN2CCCCC2)c2ccccc2n1CC(O)c1ccc(Cl)c(Cl)c1 (centres undefined)	6	3	0	59*
C[C@@H]1CCCCO[C@H](CN(C)S(=O)(=O)c2ccc(Cl)cc2)[C@H](C)CN([C@@H](C)CO)C(=O)c2cc(NC(=O)CCCN(C)C)ccc2O1	2	.	.	.
SMILES	ARNT-TACC3 inh	AI-2 QS mod	HIF act	T cruzi inh
O=C(NC(=S)Nc1ccc(CN2CCCCC2)cc1)c1cccc(OCc2ccccc2)c1	26	10	0	73*
O=C(Nc1ccc2ccccc2c1)c1cn(-c2ccccc2)nc1-c1cccs1	34	7	1	60*
Cc1cc(NC(=O)c2ccc([N+](=O)[O-])o2)ccc1NC(=O)c1ccco1	-11	-94*	2	44
CCN(CC)C(=O)C1CCCN(Cc2ccc(N(C)C)cc2)C1 (centres undefined)	-2	29	0	71*
C=CCn1c(C)c(/C=C/c2cc[n+](C)cc2)c2ccccc21	-1	0	0	74*
C[C@@H]1CN([C@@H](C)CO)C(=O)c2cc(NC(=O)Nc3ccc4c(c3)OCO4)ccc2O[C@@H]1CN(C)S(C)(=O)=O	1	.	.	.
Clc1ccc(CSc2nnc(-c3ccncc3)o2)cc1	-7	-70	3	11
